Values after ≈ are worked out from the molar mass of the structure shown. Active and inactive are the calls of the source. The calls are words filed in the database; no cut-off is given here.
Key:
[1] = Toxicity against human erythrocytes assessed as hemolytic activity; type: cell-based, Erythrocyte
How it was run: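 Human erythrocytes were washed in Tris-buffered saline pH 7.4. Cells at 2.5×10^8 cells/ml were exposed to 3.1–50 μg/ml compound for 30 min at 42 °C with gentle shaking, chilled, and centrifuged. Hemoglobin in the supernatant was read at 550 nm after 10-fold dilution in 0.5% NH4OH. Saponin 100 mg/liter = 100%, phosphate buffer = 0%. EC50 from dose-response curves.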

[2] = Inhibition of Escherichia coli MC4100 DnaK assessed as effect on luciferase refolding
How it was run: (§1)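 Firefly luciferase was denatured 1 h at 10 °C in 6.0 M guanidinium chloride with 5 mM DTT, Tris pH 7.4, at 2.08 μM. It was diluted to 10.4 nM into MOPS pH 7.8 buffer with 1 mM ATP, 5 mM MgCl2, 436 nM DnaK, 160 nM DnaJ and 436 nM GrpE, preincubated 10 min with compound, at 10 °C and 30 °C. Activity was read by luminescence after 1 h. IC50 from a one-site competition fit.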

Escherichia coli [3] = assay: Antimicrobial activity against Escherichia coli MC4100 at 42 degC; type: functional
How it was run: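 Liquid growth inhibition in Mueller-Hinton medium, run in triplicate. Compound was dissolved in ethanol/10 mM potassium phosphate pH 7.8, and its concentration was set by absorbance at 236 nm. Varying concentrations were added to mid-log E. coli MC4100 and incubated 24 h at 42 °C, then plated at 37 °C overnight for CFU. MIC = concentration giving 99.9% growth inhibition (NCCLS).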

[4] = Displacement of sigma32 derived peptide from Escherichia coli MC4100 DnaK
Escherichia coli [5] = assay: Inhibition of Escherichia coli MC4100 DnaK-reduced carboxymethylated lactalbumin complex at >25 uM
Escherichia coli [6] = assay: Antimicrobial activity against Escherichia coli MC4100 delta-tig at 30 degC; type: functional
Escherichia coli [7] = assay: Inhibition of IPTG-induced thermotolerance in heat shocked Escherichia coli MC4100 expressing delta-DnaK at 1.35 mM; type: functional, organism-based
How it was run: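 E. coli MC4100 ΔdnaK pTrc99A-DnaK was grown at 30 °C in Terrific Broth and induced 1 h with 0–1.0 mM IPTG. Cells were heat-shocked 210 s at 57 °C with 1.35 mM compound added just before, then iced 2 min. Serial dilutions were spotted on LB with marker and IPTG and grown 12 h at 30 °C. DnaK levels were checked by immunoblot.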

Escherichia coli [8] = assay: Increase heat shock-induced protein aggregation in wild type Escherichia coli MC4100; type: functional, organism-based
How it was run: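 Wild-type MC4100 was grown at 30 °C to mid-exponential phase, exposed 15 min to compound (0.13 or 0.066 mg/ml), heat-shocked 30 min at 45 °C, then recovered 3 h at 30 °C. The Nonidet P-40-insoluble aggregated protein fraction was isolated by lysozyme/sonication lysis and differential centrifugation, then run on 12.5% SDS-PAGE with Coomassie stain, equal cell numbers per lane. ΔdnaK cells were the reference.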

Escherichia coli [9] = assay: Increase in transcriptional activity of heat shock inducible rpoDPhs promoter of sigma32 gene in Escherichia coli MC4100 at 200 uM assessed as beta galactosidase activity after 12 hrs at 42 degC; type: functional
Escherichia coli [10] = assay: Increase in transcriptional activity of heat shock inducible pGroESL promoter of sigma32 gene in Escherichia coli MC4100 at 200 uM assessed as beta galactosidase activity after 12 hrs at 42 degC; type: functional
Escherichia coli [11] = assay: Increase in transcriptional activity of heat shock inducible PhtrL-lacZ promoter of sigma32 gene in Escherichia coli MC4100 at 200 uM assessed as beta galactosidase activity after 12 hrs at 42 degC; type: functional, organism-based
Escherichia coli [12] = assay: Increase in transcriptional activity of heat shock inducible PhtrP-lacZ promoter of sigma32 gene in Escherichia coli MC4100 at 200 uM assessed as beta galactosidase activity after 12 hrs at 42 degC; type: functional, organism-based
Escherichia coli [13] = assay: Activation of Escherichia coli MC4100 RNA polymerase at 200 uM by transcription assay
How it was run: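 In vitro transcription of small circular single-strand DNA universal templates by purified E. coli RNA polymerase core enzyme, run per the kit manufacturer's protocol.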

Escherichia coli [14] = assay: Effect on membrane permeability of Escherichia coli MC4100 assessed as beta lactamase activity in medium at 25 degC; type: functional
How it was run: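 Cells were grown with 200 μM compound for 24 h. β-Lactamase activity released to the medium was compared with total activity.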

Escherichia coli [15] = assay: Binding affinity to DnaK in Escherichia coli MC4100 at 0.7 mM by pull-down assay
How it was run: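 MC4100 grown overnight in LB at 42 °C and lysed by sonication. Lysate incubated 1 h at room temperature with 0.7 mM biotinylated inhibitor in buffer C (20 mM Tris/HCl pH 7.5, 50 mM KCl, 1 mM MgCl2). BSA-blocked streptavidin beads then added for a further 1 h. Beads washed twice; bound protein eluted with 1.92 mM (final) non-biotinylated parent inhibitor. Read by SDS-PAGE and anti-DnaK immunoblot.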

Escherichia coli [16] = assay: Antimicrobial activity against Escherichia coli MC4100 at 30 degC; type: functional
Escherichia coli [17] = assay: Induction of heat shock response in Escherichia coli MC4100 at 30 degC; type: functional, organism-based
[18] = Inhibition of secondary amide peptide bond cis/trans isomerase activity of Escherichia coli MC4100 DnaK assessed as RNase T1P39A refolding assay
[19] = Inhibition of secondary amide peptide bond cis/trans isomerase activity of Escherichia coli MC4100 DnaK/DnaJ/GrpE assessed as luciferase refolding; how it was run: as §1
Escherichia coli [20] = assay: Inhibition of ATPase activity of Escherichia coli MC4100 DnaK at 150 uM
How it was run: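 Steady-state ATPase assay. 1 µM DnaK preincubated with 150 µM inhibitor for 10 min at 30 °C. Reaction started with 330 µM ATP and followed for at least 10 min.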

Escherichia coli [21] = assay: Inhibition of Escherichia coli MC4100 DnaK-reduced carboxymethylated lactalbumin complex up to 500 uM
Escherichia coli [22] = assay: Antimicrobial activity against Escherichia coli MC4100 up to 1.4 mg/ml at 37 degC; type: functional, organism-based

SMILES | EC50 [1] | IC50 [2] | MIC (Escherichia coli [3]) | also measured
CCCCCCCCCCCC(=O)NCc1ccc(C(=O)N[C@H](C(=O)O)[C@@H](C)CC)cc1 | 400 µg/mL (≈ 896 µM) | 1.9 µg/mL (≈ 4.25 µM) | 650 µg/mL (≈ 1460 µM) | 
CCCCCCCCCCCCCC(=O)NCc1ccc(C(=O)N[C@@H](Cc2ccccc2)C(=O)O)cc1 | > 200 µg/mL | 3.9 µg/mL (≈ 7.67 µM) | 1200 µg/mL (≈ 2360 µM) | 
CC(C)C[C@H](NC(=O)[C@H](CC(C)C)NC(=O)[C@H](CCCNC(=N)N)NC(=O)[C@@H](N)CC(N)=O)C(=O)N[C@@H](CC(C)C)C(=O)N[C@H](C(=O)NCC(=O)O)[C@@H](C)O |  |  |  | IC50 [4]: 1.3 µM; Activity (Escherichia coli [5]): Active
CCCCCCCCCCCCCC(=O)NCc1ccc(C(=O)N[C@@H](CC(N)=O)C(=O)O)cc1 | > 10 µg/mL | 4.6 µg/mL (≈ 9.67 µM) | 100 µg/mL (≈ 210 µM) | 
CC/C=C/CC(=O)NCc1ccc(C(=O)N[C@H](C(=O)O)[C@@H](C)CC)cc1 | > 1500 µg/mL | 35.9 µg/mL (≈ 99.6 µM) | 280 µg/mL (≈ 777 µM) | 
CCCCCCCCCCCCCC(=O)NCc1ccc(C(=O)N[C@H](C(=O)O)[C@@H](C)CC)cc1 | 66 µg/mL (≈ 139 µM) | 4.9 µg/mL (≈ 10.3 µM) | 380 µg/mL (≈ 801 µM) | MIC (Escherichia coli [6]): 860 µg/mL (≈ 1810 µM); Activity (Escherichia coli [7]): Active; Activity (Escherichia coli [8]): Active; Fold change (Escherichia coli [9]): 2; Fold change (Escherichia coli [10]): 2; Activity (Escherichia coli [11]): inactive; Activity (Escherichia coli [12]): inactive; Activity (Escherichia coli [13]): inactive; Activity (Escherichia coli [14]): 0.89%; Activity (Escherichia coli [15]): Active; MIC (Escherichia coli [16]): ≥ 5000 µg/mL; Activity (Escherichia coli [17]): inactive; IC50 [18]: 2.7 µM; IC50 [19]: 9.5 µM; Activity (Escherichia coli [20]): inactive; IC50 [4]: 29.1 µM; Kd [4]: 2.6 µM; Activity (Escherichia coli [21]): inactive; Activity (Escherichia coli [22]): inactive
CCCCCCCCCCCCCC(=O)NCCc1ccc(C(=O)N[C@H](C(=O)O)[C@@H](C)CC)cc1 | 35 µg/mL (≈ 71.6 µM) | 2.6 µg/mL (≈ 5.32 µM) | 640 µg/mL (≈ 1310 µM) | 
CCCCCCCCCCCCCCCCCC(=O)NCc1ccc(C(=O)N[C@H](C(=O)O)[C@@H](C)CC)cc1 | 30 µg/mL (≈ 56.5 µM) | 2.3 µg/mL (≈ 4.33 µM) | 3100 µg/mL (≈ 5840 µM) | 
CCCCCCCCCCCCCC(=O)NCc1ccc(C(=O)N[C@H](C(N)=O)[C@@H](C)CC)cc1 | 100 µg/mL (≈ 211 µM) | 6.1 µg/mL (≈ 12.9 µM) | 1200 µg/mL (≈ 2530 µM) | 
CCCCCC(=O)NCc1ccc(C(=O)N[C@H](C(=O)O)[C@@H](C)CC)cc1 | > 1500 µg/mL | > 400 µg/mL | 1000 µg/mL (≈ 2760 µM) | Activity (Escherichia coli [9]): inactive; Activity (Escherichia coli [10]): inactive; Activity (Escherichia coli [14]): 3.68%
CC1(C)S[C@@H]2[C@H](NC(=O)[C@H](N)c3ccccc3)C(=O)N2[C@H]1C(=O)O [AMPICILLIN] |  |  | 14 µg/mL (≈ 40.1 µM) | 
CCCCCCCCCCCCCC(=O)NCc1ccc(C(=O)NCC(=O)O)cc1 | > 50 µg/mL | 5.5 µg/mL (≈ 13.1 µM) | > 500 µg/mL | 
CCCCCCCCCCCCCC(=O)NCc1ccc(C(=O)N[C@@H](CCC(N)=O)C(=O)O)cc1 | 520 µg/mL (≈ 1060 µM) | 11.5 µg/mL (≈ 23.5 µM) | 2800 µg/mL (≈ 5720 µM) | 
CCCCCCCCCCCCCCCC(=O)NCc1ccc(C(=O)N[C@H](C(=O)O)[C@@H](C)CC)cc1 | 50 µg/mL (≈ 99.5 µM) | 1.2 µg/mL (≈ 2.39 µM) | 180 µg/mL (≈ 358 µM) | 
CCCCCC/C=C\CCCCCCCC(=O)NCc1ccc(C(=O)N[C@H](C(=O)O)[C@@H](C)CC)cc1 | 250 µg/mL (≈ 499 µM) | 3.6 µg/mL (≈ 7.19 µM) | 1300 µg/mL (≈ 2600 µM) | 
CCCCCCCCCCCCCC(=O)Nc1ccc(C(=O)N[C@H](C(=O)O)[C@@H](C)CC)cc1 | > 10 µg/mL | 1.1 µg/mL (≈ 2.39 µM) | > 60 µg/mL | 
CCCCCCCCCCCCCC(=O)NCc1cccc(C(=O)N[C@H](C(=O)O)[C@@H](C)CC)c1 | 84 µg/mL (≈ 177 µM) | 7 µg/mL (≈ 14.7 µM) | > 2000 µg/mL | 
CCCCCCCCCC(=O)NCc1ccc(C(=O)N[C@H](C(=O)O)[C@@H](C)CC)cc1 | > 1000 µg/mL | 40.4 µg/mL (≈ 96.5 µM) | 490 µg/mL (≈ 1170 µM) | 
CCCC/C=C\CCCCCCCC(=O)NCc1ccc(C(=O)N[C@H](C(=O)O)[C@@H](C)CC)cc1 | 350 µg/mL (≈ 740 µM) | 0.75 µg/mL (≈ 1.59 µM) | 630 µg/mL (≈ 1330 µM) | 
